# Rows were chosen to be rich in hits. Some 2.9% of all compounds tested hit in one or more screens of this group.
# Cneo AK release: Cryptococcus neoformans lysis via adenylate kinase release; C. neoformans lysis, adenylate kinase release luminescence, 4 h; normalised: neutral wells 0, clomiphene wells 100; lysis activity, % at 15 µM; 360,000 tested, 0.2% active; AID 651654;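 active = mean lysis activity across replicates of at least 80%, whatever share of replicates individually reach that level; inactive = mean lysis activity below 80%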
#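 Assay system: log-phase C. neoformans yeast / Quantity: yeast cell density of 5 × 10^6 cells/mL / Medium: fresh YPD growth medium / Compound: single dose / Timing: static 4 h at 37 °C with compound, 1 h detection / Measured by: adenylate kinase release luminescence / Read-out: lysis from increased AK signal / Benchmarks: Clomiphene as positive lysis control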
# rRNA inh HTS: inhibits bacterial ribosomal RNA function over humanized ribosomes; E. coli WT GFP vs humanized-ribosome RFP mutants, fluorescence, 24 h; stronger effect = lower value; DMSO median 0, no signal -100; GFP signal change (wild-type ribosome), % (test concentration not listed); 350,000 tested, 1.6% active;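 active = significant combined selectivity score with lowered wild-type GFP, culture density cut under 30%, mutant RFP and density less affected; inactive = any of these conditions unmet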
# FGF22 binding-1: FGF22 (human) thermal shift binding; 340,000 tested, 1.5% active; activity (Tm shift, normalised), % at 9.99 µM; Q9HCT0; AID 651658; recombinant FGF22 thermal shift, SYPRO orange fluorescence; percent of sucrose octasulfate shift, DMSO zero;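 active = mean Tm shift, scaled 0 neutral to 100 positive control, at about 1.3% or above, every replicate too, limit read from the data; inconclusive = no clear call, values can overlap the other calls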
# Target sequence (Q9HCT0 whole entry, looked up): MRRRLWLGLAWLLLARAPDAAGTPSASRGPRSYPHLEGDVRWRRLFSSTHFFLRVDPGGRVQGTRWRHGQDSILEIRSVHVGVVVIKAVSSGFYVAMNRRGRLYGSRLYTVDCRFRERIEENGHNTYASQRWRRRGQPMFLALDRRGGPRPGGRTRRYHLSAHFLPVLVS
# Vif inh: blocks HIV Vif function; HEK293T cells, Vif self-association by quenched fluorescence, imaging, 24 h; inhibition, % at 7.49 µM; 340,000 tested, 0.35% active; in the data active = inhibition above about 50%, passing the limit was not always enough; inconclusive = no clear call, values can overlap the other calls; inactive = below about 31%
# PglD DTNB: inhibitors of Campylobacter jejuni PglD acetyltransferase; inhibition, % at 12.5 µM; 360,000 tested, 0.098% active; purified PglD enzyme, DTNB colorimetric CoA detection; in the data active = inhibition above about 16%, passing the limit was not always enough; inconclusive = no clear call, values can overlap the other calls
# PGC1a acetyl inh: lowers PGC1a acetylation signal in U2OS cells; AlphaScreen anti-acetyl-lysine; with virally co-expressed GCN5 acetyltransferase; inhibition, % at 15.6 µM; 350,000 tested, 0.17% active; AID 651687;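 active = every replicate shows inhibition of at least 40%; inconclusive = mean inhibition at least 40% but some replicate below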;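 also: 0% = neutral control wells and 100% = positive control wells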
# FGF22 binding-2: FGF22 (human) binding in thermal shift; shares compounds with FGF22 binding-1; recombinant FGF22 thermal shift, SYPRO orange fluorescence; thermal shift activity, °C (ΔTm) at 38 µM; 1,000 tested, 2% active;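 active = fitted rise in melting shift crosses a set limit at or below the top valid dose tested; inconclusive = flat fit at mid-level activity, or a poor quality fit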
# FGF22 TSA: FGF22 (human) binding by thermal shift; 50 tested, under 10 active; Tm shift (activity), % at 38 µM; AID 743017; shares compounds with FGF22 binding-1; Thermal shift assay, SYPRO orange, melting temperature shift;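 active = compounds whose fitted dose curve of melting temperature shift rises past a set threshold within the tested doses; inconclusive = flat curve at moderate activity, or poor curve fit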
# TSA no protein: counter-screen for FGF22 binders: compound-only thermal shift, no protein. AC50, µM (top dose mostly 38 µM). 1,000 tested, 2% active. compound-only SYPRO orange thermal shift counter-screen. AID 743019. shares compounds with FGF22 binding-1;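 active = rising signal whose fitted curve reaches the 0.54 level within the top valid dose, showing a melting point, actives reach about 13 µM in these data; inactive = the rest, including activity in the opposite direction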; also: value is where the raw curve crosses a fixed level and not half-maximal
# Numbers without * were called inactive; i = inactive; ? = inconclusive; / = no result shown; [ ] = dose if it differs, or a comment.
SMILES,Cneo AK release,rRNA inh HTS,FGF22 binding-1,Vif inh,PglD DTNB,PGC1a acetyl inh,FGF22 binding-2,TSA no protein,others
C[C@H]1CN([C@@H](C)CO)C(=O)c2cc(NC(=O)C3CCCCC3)ccc2O[C@H]1CN(C)Cc1ccc(Cl)c(Cl)c1,9.0,-1.2,0.1,/,-0.3,8.3,/,/,
Cc1ccc(S(=O)(=O)N(C)C[C@@H]2OCCCC[C@H](C)Oc3ccc(NC(=O)Nc4cccc5ccccc45)cc3C(=O)N([C@@H](C)CO)C[C@H]2C)cc1,0.9,-0.2,0.0,/,1.5,-14.1,/,/,
Cc1n(CC(=O)c2ccc(F)cc2)c2ccccc2[n+]1C,/,16.1,0.1,/,/,/,/,/,
COCC(=O)N1CC2(C1)[C@H](c1ccc(-c3cccc(C)c3)cc1)[C@H](CO)N2C(=O)C1CC1,/,-2.2,1.5*,/,/,-11.4,0.062[42 µM],i,
O=C(Nc1ccccc1)N1C[C@H]2[C@@H](c3ccccc31)[C@@H](CO)N2C(=O)c1ccncc1,-3.8,3.4,1.4*,/,1.7,1.7,-0.096[42 µM],i,
Cc1ccc2nc(Cl)c3cc(C(=O)N(CCN(C)C)Cc4ccco4)sc3c2c1,/,-15.9,-0.1,-2.7,/,-10.9,/,/,
Cc1oc2ccc(O)cc2c1C(=O)c1ccc([N+](=O)[O-])cc1,4.7,-14.2,-0.1,0.1,-2.2,/,/,/,
O=C(NCC[C@H]1CC[C@@H](NS(=O)(=O)c2cccc(F)c2)[C@H](CO)O1)c1cnccn1,-0.7,3.0,0.2,/,1.0,1.8,/,/,
Cc1ccc2c(c1)c(CC(=O)Nc1ccc(C)c(F)c1)c(C(=O)O)n2C,0.5,-24.4*,1.6*,17.8,-3.3,5.7,0.162,i,
CCOc1ccc(N2C(=O)C(CC(=O)Nc3ccccc3)N(Cc3ccccn3)C2=S)cc1 (stereo not given),-1.6,-11.8,1.5*,-0.1,9.6,-4.8,0.577,i,
Cc1ccc(NC(=O)c2sc3ncn(CC(=O)N4CCN(c5ccccn5)CC4)c(=O)c3c2C)cc1F,1.0,2.1,1.4*,?,-7.2,-8.6,0.091,i,
Cn1nc(C(F)(F)F)c(-c2cccc(C(F)(F)F)c2)c1NC(=O)c1ccco1,2.7,-19.9,-0.1,6.9,5.1,-14.5,/,/,
O=C(CCN1CCCCC1)NCC[C@@H]1CC[C@H](NC(=O)C2CCCCC2)[C@H](CO)O1,/,0.9,/,/,/,/,/,/,
C[C@@H]1CN([C@H](C)CO)C(=O)c2cc(NC(=O)Cn3cnnn3)ccc2O[C@@H]1CN(C)S(=O)(=O)c1cn(C)cn1,2.4,3.5,-0.4,/,0.8,10.2,/,/,
CCn1c(=O)[nH]c(=O)c2c(N)c(C(=O)c3cc(F)ccc3F)sc21,-3.5,-1.5,27.5*,4.9,2.1,7.1,-0.096,i,
COC(=O)C[C@@H]1CC[C@@H]2[C@H](COc3ccc(NS(=O)(=O)c4ccccc4Cl)cc3C(=O)N2C)O1,7.4,-0.6,-0.2,/,9.2,/,/,/,
COCCNC(=O)CCc1nnc2ccc(N3CCC(C)CC3)nn12,-0.8,1.6,1.6*,3.3,0.7,-7.0,0.037,i,
C[C@H]1CN([C@@H](C)CO)S(=O)(=O)c2ccc(C#CCN(C)C)cc2O[C@@H]1CN(C)Cc1cccnc1,3.3,-1.0,-0.3,/,0.3,-16.2,/,/,
O=C1N[C@H](Cc2ccccc2)COCc2cnnn2CC[C@H]1Cc1cccc(F)c1,/,0.5,/,/,/,/,/,/,
N#Cc1ccc(-c2ccc3c(c2)[C@@H]2[C@@H](CCN2C(=O)c2ccc4c(c2)OCO4)[C@@H](CO)N3)cc1,38.1,-12.9,-0.3,/,-3.3,-2.4,/,/,
Cc1ccccc1-c1ccc([C@H]2[C@@H](CO)N3CCCCN(Cc4cccnc4)C[C@H]23)cc1,3.7,0.0,1.3*,/,6.4,-18.5,-0.039[42 µM],i,
CN1C(=O)c2cc(NC(=O)C3CCOCC3)ccc2OC[C@H]2O[C@@H](CC(=O)NC3CCCC3)CC[C@@H]21,-3.8,2.1,0.1,/,-0.7,-5.3,/,/,
OC[C@@H]1[C@H](c2ccc(-c3cccnc3)cc2)[C@H]2CN(Cc3ccccn3)CCCCN12,0.3,1.0,1.5*,/,6.7,1.8,0.261,i,
COc1cc(C(=O)NC(=S)Nc2ccccc2[N+](=O)[O-])cc(OC)c1OC,-0.9,7.4,1.8*,6.6,3.2,11.7,0.128,i,
COc1ccccc1NC(=O)Nc1cccc(NC(C)=O)c1,-1.7,1.5,3.1*,-3.5,-1.2,-2.3,0.016,i,
SMILES,Cneo AK release,rRNA inh HTS,FGF22 binding-1,Vif inh,PglD DTNB,PGC1a acetyl inh,FGF22 binding-2,TSA no protein,others
O=C(N/N=C/c1cc(O)ccc1Br)c1cccnc1,-0.1,-34.2,-0.1,-4.0,-0.5,/,/,/,
Cc1cc(C)c(C)c(S(=O)(=O)Nc2ccccc2C(=O)O)c1C,-1.4,-32.4,1.4*,-3.9,-2.6,3.0,0.149,i,
S=c1[nH]c2cc3ccccc3cc2[nH]1,/,0.0,2.1*,9.0,/,1.5,0.069,i,
O=S(=O)(Nc1ccc(-c2cn3ccccc3n2)cc1)c1ccccc1,-5.3,-9.4,-0.2,0.2,-1.8,1.6,/,/,
Nc1c(N(CCO)C(=O)COc2ccc(Cl)cc2)c(=O)[nH]c(=O)n1Cc1ccccc1,/,-0.9,1.8*,/,/,/,0.053,i,
Cc1ccccc1-n1ncc2c1CC(C)(C)CC2NC(=O)C1CCC1 (stereo not given),1.0,3.0,1.4*,?,-0.4,-3.4,0.088,i,
O=C(NCCc1c[nH]c2ccccc12)c1ccc(Cl)cc1,-2.1,-29.1,2.4*,-1.4,6.4,-4.8,-0.006,i,FGF22 TSA=-0.3
C[C@@H]1CCCCO[C@@H](CN(C)C(=O)Nc2ccc(C(F)(F)F)cc2)[C@H](C)CN([C@@H](C)CO)C(=O)c2cc(NS(=O)(=O)c3cn(C)cn3)ccc2O1,-1.7,-57.6,-0.1,/,-3.0,-24.2,/,/,
CCNC(=O)C[C@H]1CC[C@@H]2[C@H](COC[C@H](O)CN2C(=O)C2CCOCC2)O1,1.0,4.4,27.2*,/,-2.5,-5.4,0.056,i,
Cc1nn(-c2ccccc2)c(N)c1C1(O)C(=O)N(C(C)C)c2ccccc21 (stereo not given),/,9.3,0.0,-2.7,/,/,/,/,
COc1ccc2c3c(n(C)c2c1)[C@H](CO)N(Cc1cc(F)ccc1F)CC31CN(C(C)=O)C1,/,-0.5,-0.1,/,/,1.9,/,/,
O=C(O)Cc1ccc(NC(=O)c2ccc(Cl)c(Cl)c2)cc1,-2.2,-17.0,1.8*,-13.8,3.0,6.0,0.572,i,FGF22 TSA=0.0
O=C(CSc1nc2c(c(C(F)(F)F)n1)CCc1ccccc1-2)NCc1ccco1,-2.3,/,/,2.7,-1.5,-1.5,/,/,

# High-throughput results from PubChem BioAssay.
